In ChEMBL document CHEMBL1152541, “Staurosporine tethered peptide ligands that target cAMP-dependent protein kinase (PKA): optimization and selectivity profiling” (Bioorg Med Chem, 2009) one finds Activity and Selectivity ratio data, which are given here for three molecules.

The target in test [1] is cAMP-dependent protein kinase catalytic subunit alpha (Homo sapiens) (UniProt P17612). The test can be described thus: Binding affinity to human PKACalpha at 500 nM by cell-based competition binding assay relative to control in presence of DTT.
Test [2] has as its target Serine/threonine-protein kinase pim-3 (Homo sapiens) (UniProt Q86V86). Nature of the test: Binding affinity to human PIM3 at 500 nM by cell-based competition binding assay relative to control in presence of DTT.
The target of test [3] is Serine/threonine-protein kinase PLK1 (Homo sapiens) (UniProt P53350). The test can be described thus: Binding affinity to human PLK1 at 500 nM by cell-based competition binding assay relative to control in presence of DTT.
Test [4] addresses Vascular endothelial growth factor receptor 2 (Homo sapiens) (UniProt P35968). Nature of the test: Binding affinity to human VEGFR2 at 500 nM by cell-based competition binding assay relative to control in presence of DTT.
In test [5] the target is Dual specificity tyrosine-phosphorylation-regulated kinase 1B (Homo sapiens) (UniProt Q9Y463). Nature of the test: Binding affinity to human DYRK1B at 500 nM by cell-based competition binding assay relative to control in presence of DTT. Summed up: (§1)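 Commercial (Ambit) competitive kinase-binding panel of 90 kinases measured the binding profile. Run under reducing conditions of 7.5 mM DTT. Binding is expressed relative to control.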

Test [6] addresses Fibroblast growth factor receptor 2 (Homo sapiens) (UniProt P21802). Nature of the test: Binding affinity to human FGFR2 at 500 nM by cell-based competition binding assay relative to control in presence of DTT. In short, it runs like this: as §1
Test [7] addresses T1, Serine/threonine-protein kinase Chk1 (Homo sapiens) (UniProt O14757).
T1 sequence (whole entry): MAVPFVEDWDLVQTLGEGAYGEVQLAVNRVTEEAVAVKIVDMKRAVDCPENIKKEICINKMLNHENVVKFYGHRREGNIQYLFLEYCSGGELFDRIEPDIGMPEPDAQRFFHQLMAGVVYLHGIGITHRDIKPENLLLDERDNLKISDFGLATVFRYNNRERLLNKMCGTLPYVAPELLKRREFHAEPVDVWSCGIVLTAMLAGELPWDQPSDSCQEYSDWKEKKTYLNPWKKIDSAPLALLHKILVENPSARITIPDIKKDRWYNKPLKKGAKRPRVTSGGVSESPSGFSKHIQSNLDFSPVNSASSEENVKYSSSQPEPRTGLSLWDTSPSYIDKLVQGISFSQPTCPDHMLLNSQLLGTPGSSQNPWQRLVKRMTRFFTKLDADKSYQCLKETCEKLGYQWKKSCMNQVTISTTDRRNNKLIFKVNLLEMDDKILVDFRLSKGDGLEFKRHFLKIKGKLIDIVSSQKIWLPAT
Nature of the test: Ratio of compound to staurosporine binding affinity to CHK1 in presence of DTT.

Test [8] has as its target Mast/stem cell growth factor receptor Kit (Homo sapiens) (UniProt P10721). Nature of the test: Binding affinity to human KIT at 200 nM by cell-based competition binding assay relative to control in presence of DTT. Summed up: (§2)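 Competition binding screen (Ambit) across a panel of 90 kinases, scoring test ligand displacement of each kinase's binding relative to control. The screen ran under reducing conditions with 7.5 mM DTT.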

Test [9] deals with Ribosomal protein S6 kinase alpha-3 (Homo sapiens) (UniProt P51812). The test can be described thus: Binding affinity to human RPS6KA3 kinase domain 1 at 200 nM by cell-based competition binding assay relative to control in presence of DTT.
Chain of Ribosomal protein S6 kinase alpha-3 (Homo sapiens) (P51812 whole entry, the tested form may be a part): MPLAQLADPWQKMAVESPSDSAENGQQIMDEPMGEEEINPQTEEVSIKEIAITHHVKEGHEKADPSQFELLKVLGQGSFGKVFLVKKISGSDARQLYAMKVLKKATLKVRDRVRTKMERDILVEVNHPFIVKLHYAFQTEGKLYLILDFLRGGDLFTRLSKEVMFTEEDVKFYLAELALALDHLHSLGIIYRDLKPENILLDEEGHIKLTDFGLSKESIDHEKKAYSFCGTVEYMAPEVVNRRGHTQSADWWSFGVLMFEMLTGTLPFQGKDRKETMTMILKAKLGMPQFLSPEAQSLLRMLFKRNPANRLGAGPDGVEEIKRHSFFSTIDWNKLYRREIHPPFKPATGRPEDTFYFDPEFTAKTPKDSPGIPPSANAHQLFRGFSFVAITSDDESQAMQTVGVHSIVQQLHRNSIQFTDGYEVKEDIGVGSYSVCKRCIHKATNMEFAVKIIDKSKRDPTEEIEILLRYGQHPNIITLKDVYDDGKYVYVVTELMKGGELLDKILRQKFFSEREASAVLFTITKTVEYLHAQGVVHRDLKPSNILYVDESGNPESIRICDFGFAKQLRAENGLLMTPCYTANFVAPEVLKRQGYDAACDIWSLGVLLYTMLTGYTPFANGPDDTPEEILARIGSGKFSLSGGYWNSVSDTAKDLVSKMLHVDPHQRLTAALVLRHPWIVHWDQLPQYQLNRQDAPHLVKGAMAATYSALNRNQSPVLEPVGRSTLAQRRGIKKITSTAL
The target of test [10] is Tyrosine-protein kinase ABL1 (Homo sapiens) (UniProt P00519). The test can be described thus: Binding affinity to human ABL1 at 200 nM by cell-based competition binding assay relative to control in presence of DTT. Summed up:
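Kinase binding profiling ran on a commercial (Ambit) competitive binding screen against a panel of 90 kinases. The screen used reducing conditions with 7.5 mM DTT. To withstand the DTT, the bivalent ligand was tested as its amide isostere, with the disulfide replaced. A staurosporine derivative carrying a 3 β-alanine linker was run as the reference compound.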

In test [11] the target is T2, Protein kinase C epsilon type (Homo sapiens) (UniProt Q02156).
T2 sequence (whole entry): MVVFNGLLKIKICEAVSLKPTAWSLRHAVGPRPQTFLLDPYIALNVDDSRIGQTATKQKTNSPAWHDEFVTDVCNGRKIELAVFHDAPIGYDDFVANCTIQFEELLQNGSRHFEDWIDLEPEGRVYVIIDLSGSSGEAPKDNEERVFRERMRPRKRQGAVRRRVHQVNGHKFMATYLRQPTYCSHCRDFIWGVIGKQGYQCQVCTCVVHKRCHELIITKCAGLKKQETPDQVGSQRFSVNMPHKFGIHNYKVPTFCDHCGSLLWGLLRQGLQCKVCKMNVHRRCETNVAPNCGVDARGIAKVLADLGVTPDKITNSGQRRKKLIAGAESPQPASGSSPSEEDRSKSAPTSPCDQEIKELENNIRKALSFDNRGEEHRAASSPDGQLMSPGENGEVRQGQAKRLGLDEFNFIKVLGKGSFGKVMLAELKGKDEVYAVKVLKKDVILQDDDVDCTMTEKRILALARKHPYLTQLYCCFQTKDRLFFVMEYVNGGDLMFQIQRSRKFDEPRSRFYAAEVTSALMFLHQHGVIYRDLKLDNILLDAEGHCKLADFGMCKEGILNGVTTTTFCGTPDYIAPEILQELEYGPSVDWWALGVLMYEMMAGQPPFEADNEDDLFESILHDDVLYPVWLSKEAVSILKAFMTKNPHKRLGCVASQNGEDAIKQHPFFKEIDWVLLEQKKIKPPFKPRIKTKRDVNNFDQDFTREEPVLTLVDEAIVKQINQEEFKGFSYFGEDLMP
The test can be described thus: Binding affinity to human PRKCepsilon at 200 nM by cell-based competition binding assay relative to control in presence of DTT.

The target of test [12] is MAP kinase-activated protein kinase 2 (Homo sapiens) (UniProt P49137). The test can be described thus: Binding affinity to human MAPKAPK2 at 50 nM by cell-based competition binding assay relative to control in presence of DTT. In short, it runs like this:
as §2

Test [13] has as its target Dual specificity mitogen-activated protein kinase kinase 2 (Homo sapiens) (UniProt P36507). Nature of the test: Binding affinity to human MEK2 at 50 nM by cell-based competition binding assay relative to control in presence of DTT.
Test [14] addresses High affinity nerve growth factor receptor (Homo sapiens) (UniProt P04629). Nature of the test: Binding affinity to human TRKA at 50 nM by cell-based competition binding assay relative to control in presence of DTT.
The target in test [15] is Hepatocyte growth factor receptor (Homo sapiens) (UniProt P08581). Nature of the test: Binding affinity to human MET at 50 nM by cell-based competition binding assay relative to control in presence of DTT.

*1 amine or outer side, *2 acyl side, *3 side chain or, on linkers, in order; H or OH if unused. Where a SMILES comes first, the peptide text is derived from it. Bridges are numbered along the chain shown (N, C = ends). [ ]: non-standard residue; d: D form. The star is where a group is joined. Staurosporine = CO[C@@H]1[C@H](N(C)*)C[C@H]2O[C@]1(C)n1c3ccccc3c3c4c(c5c6ccccc6n2c5c31)C(=O)NC4; Suc = O=C(CCC(=O)[*:2])[*:1]; Dap = NC[C@H](N)C(=O)O; βAla = NCCC(=O)O

Chain of High affinity nerve growth factor receptor (Homo sapiens) (P04629 33-796 limits assumed): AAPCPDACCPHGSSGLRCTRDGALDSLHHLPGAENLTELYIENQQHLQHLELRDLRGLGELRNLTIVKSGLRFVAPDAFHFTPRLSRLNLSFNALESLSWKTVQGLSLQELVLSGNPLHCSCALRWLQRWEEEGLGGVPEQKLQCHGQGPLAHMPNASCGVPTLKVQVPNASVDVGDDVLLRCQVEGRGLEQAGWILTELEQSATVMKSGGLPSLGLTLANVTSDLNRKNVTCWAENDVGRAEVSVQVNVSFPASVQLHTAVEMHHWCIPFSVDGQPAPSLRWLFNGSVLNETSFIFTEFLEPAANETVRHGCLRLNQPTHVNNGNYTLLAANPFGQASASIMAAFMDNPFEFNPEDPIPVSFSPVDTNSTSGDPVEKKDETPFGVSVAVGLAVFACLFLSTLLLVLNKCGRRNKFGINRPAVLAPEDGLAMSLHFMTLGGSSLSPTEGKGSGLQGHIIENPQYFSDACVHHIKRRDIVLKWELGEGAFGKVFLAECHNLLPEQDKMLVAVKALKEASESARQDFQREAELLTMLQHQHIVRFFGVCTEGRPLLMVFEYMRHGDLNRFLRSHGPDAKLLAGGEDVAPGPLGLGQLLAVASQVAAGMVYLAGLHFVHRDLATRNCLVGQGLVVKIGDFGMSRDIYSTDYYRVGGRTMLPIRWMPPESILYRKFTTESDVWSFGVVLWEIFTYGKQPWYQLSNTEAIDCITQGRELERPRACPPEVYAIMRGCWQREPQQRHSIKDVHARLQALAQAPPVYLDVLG
Chain of Fibroblast growth factor receptor 2 (Homo sapiens) (P21802 22-821 limits assumed): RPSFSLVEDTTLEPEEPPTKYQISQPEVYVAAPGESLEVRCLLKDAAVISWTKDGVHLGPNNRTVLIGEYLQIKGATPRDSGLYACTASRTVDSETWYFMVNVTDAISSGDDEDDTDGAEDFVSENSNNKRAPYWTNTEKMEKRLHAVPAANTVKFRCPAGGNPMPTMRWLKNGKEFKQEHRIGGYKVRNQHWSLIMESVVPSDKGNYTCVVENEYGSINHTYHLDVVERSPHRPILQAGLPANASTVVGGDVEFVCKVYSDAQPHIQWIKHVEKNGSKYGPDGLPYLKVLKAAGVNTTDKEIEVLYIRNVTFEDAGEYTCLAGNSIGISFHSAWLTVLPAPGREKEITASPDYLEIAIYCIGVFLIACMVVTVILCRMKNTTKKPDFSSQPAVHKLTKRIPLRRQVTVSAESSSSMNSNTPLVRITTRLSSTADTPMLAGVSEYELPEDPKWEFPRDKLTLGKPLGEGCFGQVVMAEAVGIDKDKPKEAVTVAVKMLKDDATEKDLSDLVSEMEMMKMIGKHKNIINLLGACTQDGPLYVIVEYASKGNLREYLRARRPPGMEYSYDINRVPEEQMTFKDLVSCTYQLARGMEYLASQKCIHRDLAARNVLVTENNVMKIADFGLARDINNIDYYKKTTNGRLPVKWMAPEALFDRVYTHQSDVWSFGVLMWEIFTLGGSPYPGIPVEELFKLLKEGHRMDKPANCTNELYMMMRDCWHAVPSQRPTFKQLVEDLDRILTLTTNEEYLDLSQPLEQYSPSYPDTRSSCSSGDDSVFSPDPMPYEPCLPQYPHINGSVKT
Chain of Mast/stem cell growth factor receptor Kit (Homo sapiens) (P10721 whole entry): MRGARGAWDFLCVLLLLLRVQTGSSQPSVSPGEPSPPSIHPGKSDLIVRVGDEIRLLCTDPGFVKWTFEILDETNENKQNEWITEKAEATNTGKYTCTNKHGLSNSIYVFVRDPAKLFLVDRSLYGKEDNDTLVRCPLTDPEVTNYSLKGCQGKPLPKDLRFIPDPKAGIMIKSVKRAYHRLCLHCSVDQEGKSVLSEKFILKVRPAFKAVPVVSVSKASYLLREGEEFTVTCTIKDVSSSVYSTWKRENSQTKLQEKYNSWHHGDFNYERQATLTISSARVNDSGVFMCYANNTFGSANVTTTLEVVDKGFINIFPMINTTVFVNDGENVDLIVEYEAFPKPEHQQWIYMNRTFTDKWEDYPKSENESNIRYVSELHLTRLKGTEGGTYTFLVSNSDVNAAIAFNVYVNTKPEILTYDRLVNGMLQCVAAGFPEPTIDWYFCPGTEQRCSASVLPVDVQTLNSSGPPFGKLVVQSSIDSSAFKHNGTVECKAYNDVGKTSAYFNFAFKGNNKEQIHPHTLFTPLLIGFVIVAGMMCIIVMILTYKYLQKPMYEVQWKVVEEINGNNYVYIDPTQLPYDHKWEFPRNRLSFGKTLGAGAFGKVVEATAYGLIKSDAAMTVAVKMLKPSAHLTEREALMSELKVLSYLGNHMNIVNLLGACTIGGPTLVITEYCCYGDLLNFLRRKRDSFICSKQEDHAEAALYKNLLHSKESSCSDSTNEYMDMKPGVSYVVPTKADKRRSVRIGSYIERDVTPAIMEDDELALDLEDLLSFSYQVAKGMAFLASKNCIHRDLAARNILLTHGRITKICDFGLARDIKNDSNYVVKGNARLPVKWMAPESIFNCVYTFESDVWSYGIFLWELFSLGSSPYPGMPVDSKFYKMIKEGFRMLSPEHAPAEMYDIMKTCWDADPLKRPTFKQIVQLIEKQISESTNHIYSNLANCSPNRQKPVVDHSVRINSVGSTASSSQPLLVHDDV
Chain of Vascular endothelial growth factor receptor 2 (Homo sapiens) (P35968 whole entry): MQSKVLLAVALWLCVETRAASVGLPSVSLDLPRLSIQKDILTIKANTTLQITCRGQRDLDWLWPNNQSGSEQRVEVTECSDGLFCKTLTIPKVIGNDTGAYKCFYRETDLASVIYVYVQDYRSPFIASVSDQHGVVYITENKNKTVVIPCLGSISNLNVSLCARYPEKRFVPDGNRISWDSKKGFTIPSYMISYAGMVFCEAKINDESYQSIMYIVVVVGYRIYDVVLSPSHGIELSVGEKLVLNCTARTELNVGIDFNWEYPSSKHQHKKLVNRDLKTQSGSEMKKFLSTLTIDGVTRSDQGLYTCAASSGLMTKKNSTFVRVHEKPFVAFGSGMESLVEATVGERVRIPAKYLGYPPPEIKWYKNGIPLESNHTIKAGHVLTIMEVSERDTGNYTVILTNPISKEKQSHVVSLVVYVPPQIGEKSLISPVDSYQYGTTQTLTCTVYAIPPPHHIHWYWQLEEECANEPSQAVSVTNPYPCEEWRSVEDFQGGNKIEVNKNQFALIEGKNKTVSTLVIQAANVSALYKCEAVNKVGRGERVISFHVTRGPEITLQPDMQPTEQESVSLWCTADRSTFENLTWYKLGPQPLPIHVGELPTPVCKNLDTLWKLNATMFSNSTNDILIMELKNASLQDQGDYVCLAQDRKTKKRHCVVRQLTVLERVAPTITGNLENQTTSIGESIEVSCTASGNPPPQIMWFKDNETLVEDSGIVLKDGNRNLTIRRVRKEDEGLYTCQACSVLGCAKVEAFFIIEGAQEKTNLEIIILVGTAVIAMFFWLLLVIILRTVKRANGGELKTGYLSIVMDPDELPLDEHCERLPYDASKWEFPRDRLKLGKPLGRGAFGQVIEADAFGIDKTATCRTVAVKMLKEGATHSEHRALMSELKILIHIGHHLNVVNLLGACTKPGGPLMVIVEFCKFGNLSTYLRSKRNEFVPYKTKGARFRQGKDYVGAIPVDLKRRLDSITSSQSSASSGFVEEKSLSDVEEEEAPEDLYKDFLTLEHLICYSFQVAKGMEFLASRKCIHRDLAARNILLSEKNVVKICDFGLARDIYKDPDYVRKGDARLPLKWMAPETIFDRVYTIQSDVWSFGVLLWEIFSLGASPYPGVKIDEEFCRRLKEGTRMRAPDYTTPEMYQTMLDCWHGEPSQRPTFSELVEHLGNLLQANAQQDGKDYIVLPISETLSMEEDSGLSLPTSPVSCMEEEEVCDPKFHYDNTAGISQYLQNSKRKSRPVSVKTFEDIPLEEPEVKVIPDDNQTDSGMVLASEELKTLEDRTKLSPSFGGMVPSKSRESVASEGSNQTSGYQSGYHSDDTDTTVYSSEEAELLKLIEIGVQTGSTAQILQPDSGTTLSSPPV
Chain of MAP kinase-activated protein kinase 2 (Homo sapiens) (P49137 whole entry, looked up): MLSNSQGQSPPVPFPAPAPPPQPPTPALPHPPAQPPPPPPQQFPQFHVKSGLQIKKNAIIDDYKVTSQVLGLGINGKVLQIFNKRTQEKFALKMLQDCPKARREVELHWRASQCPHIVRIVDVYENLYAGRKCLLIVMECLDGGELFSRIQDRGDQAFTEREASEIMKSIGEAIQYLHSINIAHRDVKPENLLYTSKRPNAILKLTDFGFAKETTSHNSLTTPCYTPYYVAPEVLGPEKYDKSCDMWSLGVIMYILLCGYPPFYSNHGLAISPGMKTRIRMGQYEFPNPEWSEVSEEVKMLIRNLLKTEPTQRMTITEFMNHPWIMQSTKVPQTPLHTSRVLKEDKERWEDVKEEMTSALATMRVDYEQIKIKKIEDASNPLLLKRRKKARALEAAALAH

For the molecule `CO[C@@H]1[C@H](N(C)C(=O)CCC(=O)NCCC(=O)NCCC(=O)NCCC(N)=O)C[C@H]2O[C@]1(C)n1c3ccccc3c3c4c(c5c6ccccc6n2c5c31)C(=O)NC4`, the Activity amounted to 52% in [1]; 10% in [2]; 85% in test [3]; 36% in test [4]; 5.6% in [5]; 27% in test [6]. Also, the Selectivity ratio in [7] was found to be 84.

Consider `CO[C@@H]1[C@H](N(C)C(=O)CCC(=O)NCCC(=O)NCCC(=O)NCCC(=O)NCCC(=O)NCCC(=O)NCCC(=O)NCCC(=O)N[C@H]2CSSC[C@@H](C(=O)NCC(N)=O)NC(=O)CNC(=O)[C@H](Cc3ccccc3)NC(=O)[C@H](C(C)C)NC(=O)[C@H](CCCNC(=N)N)NC(=O)[C@H](Cc3ccccc3)NC(=O)[C@H](C(C)C)NC2=O)C[C@H]2O[C@]1(C)n1c3ccccc3c3c4c(c5c6ccccc6n2c5c31)C(=O)NC4` ({Staurosporine-Suc-βAla-βAla-βAla-βAla-βAla-βAla-βAla}-CVFRVFGCG-NH2; disulfide 1-8), for which the Activity in [8] was 39%; in test [9], 100%; in [10], 100%; in test [11] it was 0%.

With `CO[C@@H]1[C@H](N(C)C(=O)CCC(=O)NCCC(=O)NCCC(=O)NCCC(=O)NCCC(=O)NCCC(=O)NCCC(=O)NCCC(=O)N[C@H]2CNC(=O)C[C@@H](C(N)=O)NC(=O)CNC(=O)[C@H](Cc3ccccc3)NC(=O)[C@H](C(C)C)NC(=O)[C@H](CCCNC(=N)N)NC(=O)[C@H](Cc3ccccc3)NC(=O)[C@H](C(C)C)NC2=O)C[C@H]2O[C@]1(C)n1c3ccccc3c3c4c(c5c6ccccc6n2c5c31)C(=O)NC4` ({Staurosporine-Suc-βAla-βAla-βAla-βAla-βAla-βAla-βAla}-[Dap]VFRVFGD-NH2; lactam 1-8), the Activity stood at 100% in test [12], 87% in test [13], 98% in test [14] and 100% in test [15].
